Measurements taken from ChEMBL document CHEMBL4316650, “Leucinostatin Y: A Peptaibiotic Produced by the Entomoparasitic Fungus Purpureocillium lilacinum 40-H-28” (J Nat Prod, 2019).
The source made the active and inactive calls. The rule behind the calls is not given here. *1 amine or outer side, *2 acyl side, *3 side chain or, on linkers, in order; H or OH if unused. Where a SMILES comes first, the peptide text is derived from it. [ ]: non-standard residue; d: D form. The star is where a group is joined. ξ: configuration not given here. X1 = CCC(=O)C[C@H](O)C[C@@H](C)C[C@H](N[*:1])C(=O)[*:2]; X3 = CCC(=O)CC(O)CC(C)C[C@H](N[*:1])C(=O)[*:2]; Hexenoyl(2E,4S-Me) = CC[C@H](C)/C=C/C(=O)*; Leu(3R-OH) = CC(C)[C@@H](O)[C@H](N)C(=O)O; NH((S)CH(Me)CH2NMe2) = C[C@@H](CN(C)C)N*; Pro(4S-Me) = C[C@@H]1CN[C@H](C(=O)O)C1; X2 = CCC(C)/C=C/C(=O)*; Aib = CC(C)(N)C(=O)O; βAla = NCCC(=O)O; ξA = CC(N)C(=O)O

Assays:
PANC-1 [1] = test: Cytotoxicity against human PANC1 cells assessed as reduction in cell viability measured after 24 hrs under glucose-deprived condition by MTT assay; format: functional, cell-based
Procedure, shortened: (§1)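 Cells grown at 37 °C, 5% CO2 in DMEM with 10% FBS. 2.5 × 10⁴ cells/well were seeded in DMEM for 24 h, then PBS-washed and switched to fresh DMEM (+glucose) or glucose-deprived medium. Compound exposure was 24 h. MTT at 0.5 mg/mL was added for 4 h at 37 °C, then 20% SDS for 12 h at 37 °C. Absorbance read at 570 nm.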

PANC-1 [2] = test: Cytotoxicity against human PANC1 cells assessed as reduction in cell viability measured after 24 hrs in presence of glucose by MTT assay; format: cell-based; details: panc-1, 24 h; procedure, shortened: as §1
BXPC-3 [3] = test: Cytotoxicity against human BxPC3 cells assessed as reduction in cell viability measured after 24 hrs under glucose-deprived condition by MTT assay; format: functional, cell-based; procedure, shortened: as §1
BXPC-3 [4] = test: Cytotoxicity against human BxPC3 cells assessed as reduction in cell viability measured after 24 hrs in presence of glucose by MTT assay; format: cell-based; details: bxpc-3, 24 h; procedure, shortened: as §1
PSN1 [5] = test: Cytotoxicity against human PSN1 cells assessed as reduction in cell viability measured after 24 hrs under glucose-deprived condition by MTT assay; format: functional, cell-based; procedure, shortened: as §1
PSN1 [6] = test: Cytotoxicity against human PSN1 cells assessed as reduction in cell viability measured after 24 hrs in presence of glucose by MTT assay; format: cell-based; details: psn1, 24 h; procedure, shortened: as §1
Homo sapiens [7] = species: Homo sapiens; test: Cytotoxicity against human PK8 cells assessed as reduction in cell viability measured after 24 hrs under glucose-deprived condition by MTT assay; format: functional, cell-based; procedure, shortened: as §1
[8] = Cytotoxicity against human PK8 cells assessed as reduction in cell viability measured after 24 hrs in presence of glucose by MTT assay; format: cell-based; procedure, shortened: as §1
Homo sapiens [9] = species: Homo sapiens; test: Inhibition of mitochondrial ATPase in human PANC1 cells assessed as decrease in oxygen consumption rate in presence of glucose by seahorse XFe96 analyser based assay; format: cell-based
Procedure, shortened: (§2)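 Mito stress test on PANC-1 cells: 2 × 10⁴ cells were plated in DMEM overnight. Cells were moved to XF base medium with 1 mM pyruvate and 2 mM GlutaMax, containing 1 g/L glucose (or lacking it for glucose-free runs), then held 30 min at 37 °C without CO2. Injections in order: compound, 1 μM oligomycin, 1 μM FCCP, 0.5 μM rotenone plus 0.5 μM antimycin. OCR and ECAR were taken as mean rates per cycle of 2 min mixing and 3 min acquisition, over 20 or 21 cycles.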

Homo sapiens [10] = species: Homo sapiens; test: Inhibition of mitochondrial ATPase in human PANC1 cells assessed as increase in extracellular acidification rate in presence of glucose by seahorse XFe96 analyser based assay; format: cell-based; procedure, shortened: as §2
Homo sapiens [11] = species: Homo sapiens; test: Inhibition of mitochondrial ATPase in human PANC1 cells assessed as decrease in oxygen consumption rate at 0.6 ug/ml in presence of glucose by seahorse XFe96 analyser based assay; format: cell-based; procedure, shortened: as §2
Homo sapiens [12] = species: Homo sapiens; test: Inhibition of mitochondrial ATPase in human PANC1 cells assessed as decrease in oxygen consumption rate at 0.6 ug/ml in absence of glucose by seahorse XFe96 analyser based assay; format: cell-based; procedure, shortened: as §2
Homo sapiens [13] = species: Homo sapiens; test: Inhibition of mitochondrial ATPase in human PANC1 cells assessed as increase in extracellular acidification rate at 0.6 ug/ml in presence of glucose by seahorse XFe96 analyser based assay; format: cell-based; procedure, shortened: as §2
Homo sapiens [14] = species: Homo sapiens; test: Inhibition of mitochondrial ATPase in human PANC1 cells assessed as increase in extracellular acidification rate at 0.6 ug/ml in absence of glucose by seahorse XFe96 analyser based assay; format: cell-based; procedure, shortened: as §2

Question: With `CCC(=O)CC(O)CC(C)C[C@H](NC(=O)[C@@H]1C[C@H](C)CN1C(=O)/C=C/C(C)CC)C(=O)N[C@H](C(=O)NC(C)(C)C(=O)N[C@@H](CC(C)C)C(=O)N[C@@H](CC(C)C)C(=O)NC(C)(C)C(=O)NC(C)(C)C(=O)NCCC(=O)NC(C)C(=O)O)[C@H](O)C(C)C` (stereo partly drawn) (X2-[Pro(4S-Me)][X3][Leu(3R-OH)][Aib]LL[Aib][Aib][βAla][ξA]-OH) as the molecule, how does the Activity (PANC-1 [1]) read?
Answer: Its Activity is “inactive”.

Question: What about the Activity (PANC-1 [2]) of the same molecule?
Answer: The Activity was “Non-Toxic”.

Question: And the Activity (BXPC-3 [3])?
Answer: The Activity was “inactive”.

Question: What about the Activity (BXPC-3 [4]) of the same molecule?
Answer: The Activity was “Non-Toxic”.

Question: And the Activity (PSN1 [5])?
Answer: Its Activity is “inactive”.

Question: What about the Activity (PSN1 [6]) of the same molecule?
Answer: The Activity was “Non-Toxic”.

Question: What about the Activity (Homo sapiens [7]) of the same molecule?
Answer: Its Activity is “inactive”.

Question: What about the Activity [8] of the same molecule?
Answer: Its Activity is “Non-Toxic”.

Question: And the inhibition (Homo sapiens [9])?
Answer: Its inhibition is “inactive”.

Question: And the inhibition (Homo sapiens [10])?
Answer: The inhibition was “inactive”.

Question: With `CCC(=O)C[C@H](O)C[C@@H](C)C[C@H](NC(=O)[C@@H]1C[C@H](C)CN1C(=O)/C=C/[C@@H](C)CC)C(=O)N[C@H](C(=O)NC(C)(C)C(=O)N[C@@H](CC(C)C)C(=O)N[C@@H](CC(C)C)C(=O)NC(C)(C)C(=O)NC(C)(C)C(=O)NCCC(=O)N[C@@H](C)CN(C)C)[C@H](O)C(C)C` ({Hexenoyl(2E,4S-Me)}-[Pro(4S-Me)][X1][Leu(3R-OH)][Aib]LL[Aib][Aib][βAla]-{NH((S)CH(Me)CH2NMe2)}) as the molecule, how does the Activity (PANC-1 [1]) read?
Answer: The Activity was “Active”.

Question: And the Activity (BXPC-3 [3])?
Answer: Its Activity is “Active”.

Question: And the Activity (BXPC-3 [4])?
Answer: The Activity was “Non-Toxic”.

Question: And the Activity (PSN1 [5])?
Answer: Its Activity is “Active”.

Question: What about the Activity (PSN1 [6]) of the same molecule?
Answer: The Activity was “Non-Toxic”.

Question: What about the Activity (Homo sapiens [7]) of the same molecule?
Answer: The Activity was “Active”.

Question: What about the Activity [8] of the same molecule?
Answer: Its Activity is “Non-Toxic”.

Question: What about the inhibition (Homo sapiens [9]) of the same molecule?
Answer: The inhibition was “Active”.

Question: And the inhibition (Homo sapiens [10])?
Answer: The inhibition was “Active”.

Question: And the inhibition (Homo sapiens [11])?
Answer: The inhibition was “Active”.

Question: What about the inhibition (Homo sapiens [12]) of the same molecule?
Answer: The inhibition was “Active”.

Question: And the inhibition (Homo sapiens [13])?
Answer: The inhibition was “Active”.

Question: And the inhibition (Homo sapiens [14])?
Answer: The inhibition was “inactive”.
